Data on 5 compounds can be found in ChEMBL document CHEMBL1145627, “E-ring-modified 7-oxyiminomethyl camptothecins: Synthesis and preliminary in vitro and in vivo biological evaluation” (Bioorg Med Chem Lett, 2008).

Each structure is given as a SMILES string.

Series [1] deals with NCI-H460. Put plainly: Antiproliferative activity against human H460 cells after 1 hr of drug exposure measured after 72 hrs. The series is classed as functional, cell-based. The essentials:
(§1)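 Growth inhibition after 1-h drug exposure; IC50 is the concentration giving 50% reduction of cell growth versus untreated controls. Values are means ± SD from at least three experiments.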

Series [2] relates to HT-29. As to the kind of experiment: Antiproliferative activity against human HT29 cells after 1 hr of drug exposure measured after 72 hrs. Type of series: functional, cell-based. Summed up: as §1
For series [3], the system named is HT-29. As to the kind of experiment: Antiproliferative activity against BCRP overexpressing mitoxantrone-resistant human HT29 cells after 1 hr of drug exposure measured after 72 hrs. The series is classed as functional, cell-based. Summed up: as §1
The subject of series [4] is HT-29. As to the kind of experiment: Resistant index, ratio of IC50 for BCRP overexpressing mitoxantrone-resistant human HT29 cells to IC50 for human HT29 cells. Type of series: functional. The essentials:
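Resistance index in HT29/mit, the BCRP-overexpressing subline. IC50 values come from the 1-h exposure growth inhibition assay, as 50% growth reduction versus untreated controls.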

The subject of the next series is PANC-1. As to the kind of experiment: Antitumor activity against human Panc1 cells xenografted athymic mouse assessed as inhibition of tumor volume at 400 mg/kg, po administered in q4dx4 schedule. The series is classed as functional. The essentials:
(§2)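 Human tumor xenografts (CoBa colon, MKN-28 gastric, Panc-1 pancreatic) grown subcutaneously in mice. Drug given orally on an intermittent q4dx4 schedule. Read-out is % tumor volume inhibition in treated versus control mice. Complete responses were scored as tumor disappearance lasting at least ten days.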

Series [5] concerns Mus musculus. As to the kind of experiment: Toxicity in human Panc1 cells xenografted athymic mouse assessed as survival at 400 mg/kg, po administered in q4dx4 schedule. The series is classed as organism-based, PANC-1. Details: route oral. Conditions: in vivo. The essentials:
(§3)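 Mice carried subcutaneous human tumor xenografts (CoBa, MKN-28 or Panc-1). They were dosed orally on an intermittent q4dx4 schedule, which was also used to set the maximum tolerated dose. Toxicity was scored as lethal toxicity, given as dead/treated mice. Drug-induced % body weight loss was also recorded.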

Series [6] relates to Mus musculus. As to the kind of experiment: Toxicity in human CoBa cells xenografted athymic mouse assessed as survival at 50 mg/kg, iv administered in q4dx4 schedule. Type of series: organism-based. Further details: dose 50 mg/kg, route intravenous. Conditions: in vivo.
Series [7] can be described thus: Antitumor activity against human CoBa cells xenografted in athymic mouse assessed as inhibition of tumor volume at 50 mg/kg, iv administered in q4dx4 schedule.
Series [8] deals with MKN-28. As to the kind of experiment: Antitumor activity against human MKN28 cells xenografted athymic mouse assessed as inhibition of tumor volume at 8 mg/kg, po administered in q4dx4 schedule. Type of series: functional. Summed up: as §2
In series [9] the test system is Mus musculus. Put plainly: Toxicity in human MKN28 cells xenografted athymic mouse assessed as loss of body weight at 8 mg/kg, po administered in q4dx4 schedule. The series is classed as organism-based, MKN-28. Details: dose 8 mg/kg, route oral. Conditions: in vivo. The essentials: (§4)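 Oral dosing on an intermittent q4dx4 schedule in mice bearing MKN-28 gastric carcinoma xenografts. Tumor volume inhibition % is relative to controls. Body weight loss % is the loss induced by drug treatment.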

The test system of series [10] is Mus musculus. As to the kind of experiment: Toxicity in human MKN28 cells xenografted athymic mouse assessed as survival at 8 mg/kg, po administered in q4dx4 schedule. Type of series: organism-based, MKN-28. Details: dose 8 mg/kg, route oral. The settings on record: in vivo. Summed up: as §3
Series [11] concerns MKN-28. As to the kind of experiment: Antitumor activity against human MKN28 cells xenografted athymic mouse assessed as inhibition of tumor volume at 16 mg/kg, po administered in q4dx4 schedule. Type of series: functional. Summed up:
as §2

For series [12], the system named is Mus musculus. Put plainly: Toxicity in human MKN28 cells xenografted athymic mouse assessed as loss of body weight at 16 mg/kg, po administered in q4dx4 schedule. Conditions: in vivo. Details: dose 16 mg/kg, route oral. Type of series: organism-based, MKN-28. Summed up: as §4
For series [13], the system named is Mus musculus. Put plainly: Toxicity in human MKN28 cells xenografted athymic mouse assessed as survival at 16 mg/kg, po administered in q4dx4 schedule. The series is classed as organism-based, MKN-28. Details: dose 16 mg/kg, route oral. Conditions: in vivo. The essentials:
as §3

Series [14] concerns MKN-28. Put plainly: Antitumor activity against human MKN28 cells xenografted athymic mouse assessed as inhibition of tumor volume at 4 mg/kg, po administered in q4dx4 schedule. The series is classed as functional. The essentials: as §2
The subject of series [15] is Mus musculus. As to the kind of experiment: Toxicity in human MKN28 cells xenografted athymic mouse assessed as loss of body weight at 4 mg/kg, po administered in q4dx4 schedule. Type of series: organism-based, MKN-28. Details: dose 4 mg/kg, route oral. Conditions: in vivo. The essentials: as §4
Series [16] relates to Mus musculus. Put plainly: Toxicity in human MKN28 cells xenografted athymic mouse assessed as survival at 4 mg/kg, po administered in q4dx4 schedule. Further details: dose 4 mg/kg, route oral. Type of series: organism-based, MKN-28. The settings on record: in vivo. The essentials: as §3
Series [17] relates to NCI-H460. Put plainly: Antiproliferative activity against human H460 cells after 2 hrs of drug exposure measured after 72 hrs. The series is classed as functional, cell-based. Summed up: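 Growth inhibition with IC50 taken after 2-h drug exposure, as the concentration giving 50% reduction of cell growth versus untreated controls.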

Take `CC[C@@]1(O)C(=O)OCc2c1cc1n(c2=O)Cc2c-1nc1ccccc1c2/C=N/OCc1ccccc1`: the IC50 with NCI-H460 [1] came out at 30 nM; in the series on HT-29 [2], 56 nM; in the series with HT-29 [3], 42 nM. For the same compound, the “Ratio IC50” value in the series on HT-29 [4] was determined as 0.75.

Consider `CC[C@@]1(O)OC(=O)c2c1cc1n(c2=O)Cc2c-1nc1ccccc1c2/C=N/OC(C)(C)C`, for which the LCK was 1.6 with PANC-1 and 1.1 in series [7]. For the same compound, the Activity entry in the series with Mus musculus [5] and in the series on Mus musculus [6] was “Non-toxic” each time.

On to `CCC1(O)CC(=O)OCc2c1cc1n(c2=O)Cc2c-1nc1ccccc1c2/C=N/OCc1ccccc1` (stereo unspecified), for which the LCK in the series on MKN-28 [8] was determined as 0.4; with MKN-28 [11], 0.2; with MKN-28 [14] it was 0. For the same compound, the inhibition in vivo at 8 mg/kg in the series with MKN-28 [8] (Mus musculus, MKN-28) stood at 60%. Further, the Activity is 6% in the series with Mus musculus [9]; “Non-toxic” in the series with Mus musculus [10]; 0% in the series with Mus musculus [12]; “Non-toxic” in the series on Mus musculus [13]; 0% with Mus musculus [15]; “Non-toxic” with Mus musculus [16]. In the series on MKN-28 [11] (Mus musculus, MKN-28), the inhibition in vivo at 16 mg/kg turned out to be 47%. The IC50 stood at 15 nM in the series with NCI-H460 [1], 17 nM in the series with HT-29 [2] and 350 nM in the series on HT-29 [3]. In addition, the “Ratio IC50” value in the series on HT-29 [4] was found to be 20. Besides, in the series with MKN-28 [14] (Mus musculus, MKN-28), the inhibition in vivo at 4 mg/kg was found to be 17%.

In the series on NCI-H460 [17], `CC[C@@]1(O)CC(=O)OCc2c1cc1n(c2=O)Cc2c-1nc1ccccc1c2/C=N/OC(C)(C)C` gave a 50% inhibitory concentration (IC50) of 1.8 nM.

In the case of `CC[C@]1(O)CC(=O)OCc2c1cc1n(c2=O)Cc2c-1nc1ccccc1c2/C=N/OC(C)(C)C`, the IC50 in the series on NCI-H460 [17] was over 200 nM.
